# Data from publication PMC3608840 (Journal of biomolecular screening, 2012).
# Columns and labels:
# mPAP [1] = target: T1, mPAP (Mus musculus, UniProt Q8CE08); experiment: Fluorogenic; assay type: biochemical
# T1 sequence (Q8CE08 32-381): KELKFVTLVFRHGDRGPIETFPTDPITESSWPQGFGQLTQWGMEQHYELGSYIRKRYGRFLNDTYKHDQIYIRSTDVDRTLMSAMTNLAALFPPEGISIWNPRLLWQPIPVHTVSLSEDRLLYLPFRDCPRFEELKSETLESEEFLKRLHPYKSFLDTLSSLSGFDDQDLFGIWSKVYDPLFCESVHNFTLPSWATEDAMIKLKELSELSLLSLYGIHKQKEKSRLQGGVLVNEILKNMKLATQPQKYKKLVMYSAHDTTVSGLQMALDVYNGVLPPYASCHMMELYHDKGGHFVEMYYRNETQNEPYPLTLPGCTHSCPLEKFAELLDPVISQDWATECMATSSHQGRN
# A2B adenosine receptor = target: T2, A2B adenosine receptor (Homo sapiens, UniProt P29275); experiment: A2B receptor activation by adenosine in calcium mobilization assay; assay type: cell-based; details: BABPA 5 μM, pCPT-cAMP 100 μM; 1 mM adenosine as ligand
# T2 sequence (P29275 1-332): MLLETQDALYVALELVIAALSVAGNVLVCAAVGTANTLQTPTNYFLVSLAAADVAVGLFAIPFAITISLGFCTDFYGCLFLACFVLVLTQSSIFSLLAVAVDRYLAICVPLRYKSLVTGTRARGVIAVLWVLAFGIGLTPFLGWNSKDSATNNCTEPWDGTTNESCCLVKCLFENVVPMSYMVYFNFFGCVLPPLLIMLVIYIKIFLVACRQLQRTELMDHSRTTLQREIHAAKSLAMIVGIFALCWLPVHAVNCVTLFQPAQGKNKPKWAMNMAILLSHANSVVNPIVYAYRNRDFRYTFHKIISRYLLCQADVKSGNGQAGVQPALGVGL
# ALP [2] = experiment: 5′-AMP hydrolysis; assay type: biochemical, bovine; details: for ALP 5′-AMP Hydrolysis IC50: 100 μM AMP
# hPAP [3] = target: T3, hPAP (Homo sapiens, UniProt P15309); experiment: 5′-AMP hydrolysis; assay type: biochemical
# T3 sequence (P15309 33-386): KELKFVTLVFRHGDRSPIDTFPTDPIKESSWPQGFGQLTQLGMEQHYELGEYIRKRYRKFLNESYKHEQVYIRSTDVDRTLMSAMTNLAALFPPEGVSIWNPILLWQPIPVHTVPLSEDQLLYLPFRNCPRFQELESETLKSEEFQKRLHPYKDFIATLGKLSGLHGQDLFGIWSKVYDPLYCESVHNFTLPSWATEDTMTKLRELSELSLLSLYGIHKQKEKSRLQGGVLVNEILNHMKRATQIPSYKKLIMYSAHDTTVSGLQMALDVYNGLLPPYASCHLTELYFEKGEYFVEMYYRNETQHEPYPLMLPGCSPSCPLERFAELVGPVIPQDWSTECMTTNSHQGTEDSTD
# transmembrane PAP = experiment: Cell-based calcium mobilization assay of AMP hydrolysis by transmembrane PAP; details: HEK293 cells expressing hA2B + Gαq-s5 + transmembrane PAP, 1 mM AMP
# pAP [4] = experiment: Fluorogenic; assay type: biochemical, potato
# How it was run: (§1)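 Bovine ALP (5 pM final; 50 mM Tris-HCl pH 8.0) or potato acid phosphatase (1.5 nM final; 50 mM sodium acetate pH 5.3), each buffer with 0.01% Tween-20, or human PTP-1B. 12-point in-plate compound series, 15 min room-temperature preincubation with enzyme, then 100 μM DiFMUP final. Fluorescence (ex 340/em 450 nm) read each min for 3 min. Change normalized to enzyme and no-enzyme controls, sigmoidal dose-response fit.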
# ALP [5] = experiment: Fluorogenic; assay type: biochemical, bovine; details: for ALP Fluorogenic Assay IC50: DiFMUP substrate, pH 8.0
# How it was run: as §1
# PTP = target: T4, PTP (Homo sapiens, UniProt P18031); experiment: Fluorogenic assay, Protein Tyrosine Phosphatase-1B; assay type: biochemical; details: data not shown
# T4 sequence (P18031 1-435): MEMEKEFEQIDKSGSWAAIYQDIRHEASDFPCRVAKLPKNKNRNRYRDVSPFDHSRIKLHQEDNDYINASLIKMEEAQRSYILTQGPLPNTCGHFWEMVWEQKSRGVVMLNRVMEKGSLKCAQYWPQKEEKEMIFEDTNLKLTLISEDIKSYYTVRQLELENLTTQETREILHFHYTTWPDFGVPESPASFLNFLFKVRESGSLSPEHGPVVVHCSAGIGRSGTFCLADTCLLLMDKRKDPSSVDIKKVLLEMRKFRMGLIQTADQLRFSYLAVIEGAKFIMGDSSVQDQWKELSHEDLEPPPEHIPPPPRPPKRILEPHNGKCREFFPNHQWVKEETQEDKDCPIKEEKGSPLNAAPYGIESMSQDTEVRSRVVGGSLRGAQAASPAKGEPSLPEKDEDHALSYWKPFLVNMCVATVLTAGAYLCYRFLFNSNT
# How it was run: as §1
# hPAP [6] = target: T3, hPAP; experiment: Fluorogenic; assay type: biochemical
# [7] = system: equilibrative nucleoside transporter 1 (ENT1); details: cited from earlier work
# mPAP [8] = target: T1, mPAP; experiment: 5′-AMP hydrolysis; assay type: biochemical; details: for Normalized inhibition of mPAP, 5′-AMP hydrolysis (in words): compound at 100 μM
# PAP [9] = details: cited from earlier work
# HEK293 cells = experiment: Cell killing in the cell-based calcium mobilization assay
# [10] = read-out: hPAP 5′-AMP Hydrolysis IC50, 400 μM AMP, pH 7.0
# [11] = read-out: hPAP Fluorogenic Assay IC50, DiFMUP substrate, pH 7.0
smiles,measurement,setting,value
"Nc1ncnc2c1nc(Sc1ccc(Cl)cc1)n2C1OC2COP(=O)(O)O[C@H]2C1O (stereo in doubt) [compound 21, 8-(4-Chlorophenylthio)-cAMP sodium]",IC50,"mPAP [1]; read-out: mPAP Fluorogenic Assay IC50, DiFMUP substrate, pH 7.0",35.5 µM
same,Block of A2B receptor activation by adenosine (in words),A2B adenosine receptor,did not block
same,ALP 5′-AMP Hydrolysis IC50,ALP [2],Inactive
same,IC50,hPAP [3]; [10],5.66 µM
same,Inhibition of hydrolysis of AMP to adenosine by transmembrane PAP (in words),transmembrane PAP,dose-dependently inhibited
same,"Inhibition of pAP, fluorogenic substrate (in words)",pAP [4],Neither pCPT-cAMP nor pCPT-cGMP inhibited
same,pAP Fluorogenic Assay IC50,"pAP [4]; DiFMUP substrate, pH 5.3",Inactive
same,"Inhibition of ALP, fluorogenic substrate (in words)",ALP [5],Neither pCPT-cAMP nor pCPT-cGMP inhibited
same,ALP Fluorogenic Assay IC50,ALP [5],Inactive
same,"Inhibition of PTP, fluorogenic substrate (in words)",PTP,Neither pCPT-cAMP nor pCPT-cGMP inhibited
same,IC50,hPAP [6]; [11],39.8 µM
same,Block of ENT1 (in words),[7],blocked
same,IC50,"mPAP [8]; read-out: mPAP 5′-AMP Hydrolysis IC50, 1 mM AMP, pH 7.0",20.2 µM
"O=P(O)(O)C(NCc1ccccc1)c1ccccc1 (stereo not drawn) [BABPA, α-Benzylaminobenzylphosphonic acid]",IC50,"mPAP [1]; read-out: IC50 mPAP, fluorogenic assay, positive control, DiFMUP substrate",0.0206 µM
same,Inhibition of PAP (potency in words),PAP [9],low nanomolar range
same,Block of A2B receptor activation by adenosine (in words),A2B adenosine receptor,did not block
same,Inhibition of hydrolysis of AMP to adenosine by transmembrane PAP (in words),transmembrane PAP,dose-dependently inhibited
same,IC50,"hPAP [6]; read-out: IC50 hPAP, fluorogenic assay, positive control, DiFMUP substrate",0.00497 µM
"CCCOc1ccc2ccccc2c1/C=C/c1nc(O)c([N+](=O)[O-])c(=O)[nH]1 [Compound 49, 6-hydroxy-5-nitro-2-[(E)-2-(2-propoxy-naphthalen-1-yl)-vinyl]-3H-pyrimidin-4-one]","Inhibition of ALP, 5′-AMP hydrolysis (in words)",ALP [2]; compound at 100 μM,did not inhibit
same,IC50,hPAP [3],2.9 µM
same,IC50,mPAP [8],42.9 µM
O=C([O-])[C@H](O)[C@@H](O)C(=O)[O-].[Na+].[Na+] [L-(+)-tartrate],"Inhibition of ALP, 5′-AMP hydrolysis (in words)",ALP [2]; 10 mM,did not inhibit
same,"Inhibition of hPAP, 5′-AMP hydrolysis (in words)",hPAP [3]; 10 mM,inhibited
same,"Inhibition of mPAP, 5′-AMP hydrolysis (in words)",mPAP [8]; 10 mM,inhibited
"O=C(O)c1nn(Cc2ccc(Cl)cc2Cl)c2ccccc12 [compound 9, Lonidamine]",mPAP Fluorogenic Assay IC50,"mPAP [1]; DiFMUP substrate, pH 7.0",Inactive
same,ALP 5′-AMP Hydrolysis IC50,ALP [2],Inactive
same,IC50,hPAP [3],15.5 µM
same,pAP Fluorogenic Assay IC50,"pAP [4]; DiFMUP substrate, pH 5.3",Inactive
same,ALP Fluorogenic Assay IC50,ALP [5],Inactive
same,IC50,hPAP [6],50.1 µM
same,IC50,mPAP [8],31.1 µM
same,Cell killing (in words),HEK293 cells,killed the cells
"COc1ccc2c(c1)c(CC(=O)O)c(C)n2Cc1ccc(Cl)cc1 [compound 17, 1-(4-Chlorobenzyl)-5-methoxy-2-methylindole-3-acetic acid]",mPAP Fluorogenic Assay IC50,"mPAP [1]; DiFMUP substrate, pH 7.0",Inactive
same,ALP 5′-AMP Hydrolysis IC50,ALP [2],Inactive
same,IC50,hPAP [3]; [10],46.3 µM
same,pAP Fluorogenic Assay IC50,"pAP [4]; DiFMUP substrate, pH 5.3",Inactive
same,ALP Fluorogenic Assay IC50,ALP [5],Inactive
same,IC50,hPAP [6]; [11],39.8 µM
same,mPAP 5′-AMP Hydrolysis IC50,"mPAP [8]; 1 mM AMP, pH 7.0",Inactive
same,"Normalized inhibition of mPAP, 5′-AMP hydrolysis (in words)",mPAP [8],did not inhibit
"Clc1ccc(C(c2ccc(Cl)cc2)n2cc[n+](CC(OCc3ccc(Cl)cc3Cl)c3ccc(Cl)cc3Cl)c2)cc1 (stereo not drawn) [compound 29, Calmidazolium chloride]",IC50,mPAP [1],39.8 µM
same,ALP 5′-AMP Hydrolysis IC50,ALP [2],Inactive
same,IC50,hPAP [3],1.48 µM
same,pAP Fluorogenic Assay IC50,"pAP [4]; DiFMUP substrate, pH 5.3",Inactive
same,ALP Fluorogenic Assay IC50,ALP [5],Inactive
same,IC50,hPAP [6],44.7 µM
same,IC50,mPAP [8],11.6 µM
same,Cell killing (in words),HEK293 cells,killed the cells
"O=c1c(O)c(-c2ccc(O)c(O)c2)oc2cc(O)cc(O)c12 [compound 70, Quercetin]",mPAP Fluorogenic Assay IC50,"mPAP [1]; DiFMUP substrate, pH 7.0",Inactive
same,ALP 5′-AMP Hydrolysis IC50,ALP [2],Inactive
same,hPAP 5′-AMP Hydrolysis IC50,"hPAP [3]; 400 μM AMP, pH 7.0",Inactive
same,pAP Fluorogenic Assay IC50,"pAP [4]; DiFMUP substrate, pH 5.3",Inactive
same,ALP Fluorogenic Assay IC50,ALP [5],Inactive
same,IC50,hPAP [6],31.6 µM
same,mPAP 5′-AMP Hydrolysis IC50,"mPAP [8]; 1 mM AMP, pH 7.0",Inactive
same,"Normalized inhibition of mPAP, 5′-AMP hydrolysis (in words)",mPAP [8],did not inhibit
"CCn1cc(C(=O)O)c(=O)c2ccc(C)nc21 [compound 77, Nalidixic acid sodium]",IC50,mPAP [1],2.8 µM
same,ALP 5′-AMP Hydrolysis IC50,ALP [2],Inactive
same,IC50,hPAP [3],20.5 µM
same,pAP Fluorogenic Assay IC50,"pAP [4]; DiFMUP substrate, pH 5.3",Inactive
same,ALP Fluorogenic Assay IC50,ALP [5],Inactive
same,IC50,hPAP [6],28.2 µM
same,IC50,mPAP [8],20.6 µM
"CCCCCCC(C)(C)c1ccc([C@@H]2C[C@H](O)CC[C@H]2CCCO)c(O)c1 [compound 96, CP-55940]",IC50,mPAP [1],15.8 µM
same,ALP 5′-AMP Hydrolysis IC50,ALP [2],Inactive
same,hPAP 5′-AMP Hydrolysis IC50,"hPAP [3]; 400 μM AMP, pH 7.0",Inactive
same,IC50,"pAP [4]; read-out: pAP Fluorogenic Assay IC50, DiFMUP substrate, pH 5.3",39.8 µM
same,ALP Fluorogenic Assay IC50,ALP [5],Inactive
same,IC50,hPAP [6],31.6 µM
same,mPAP 5′-AMP Hydrolysis IC50,"mPAP [8]; 1 mM AMP, pH 7.0",Inactive
same,"Normalized inhibition of mPAP, 5′-AMP hydrolysis (in words)",mPAP [8],did not inhibit
"O=c1c(O)c(-c2cc(O)c(O)c(O)c2)oc2cc(O)cc(O)c12 [compound 97, Myricetin]",ALP 5′-AMP Hydrolysis IC50,ALP [2],Inactive
same,IC50,hPAP [3],26.5 µM
same,pAP Fluorogenic Assay IC50,"pAP [4]; DiFMUP substrate, pH 5.3",Inactive
same,ALP Fluorogenic Assay IC50,ALP [5],Inactive
same,IC50,hPAP [6],44.7 µM
"Nc1nc2c(nc(Sc3ccc(Cl)cc3)n2[C@@H]2O[C@@H]3COP(=O)(O)O[C@H]3[C@H]2O)c(=O)[nH]1 [pCPT-cGMP, 8-(4-chlorophenylthio) cGMP]",IC50,"mPAP [1]; read-out: IC50 mouse secretory PAP, fluorogenic substrate",49.7 µM
same,Inhibition of human secretory PAP in vitro using AMP as substrate (in words),hPAP [3]; pH 7.0,inhibited
same,Inhibition of hydrolysis of AMP to adenosine by transmembrane PAP (in words),transmembrane PAP,inhibited
same,"Inhibition of pAP, fluorogenic substrate (in words)",pAP [4],Neither pCPT-cAMP nor pCPT-cGMP inhibited
same,"Inhibition of ALP, fluorogenic substrate (in words)",ALP [5],Neither pCPT-cAMP nor pCPT-cGMP inhibited
same,"Inhibition of PTP, fluorogenic substrate (in words)",PTP,Neither pCPT-cAMP nor pCPT-cGMP inhibited
same,IC50,"hPAP [6]; read-out: IC50 human secretory PAP, fluorogenic substrate",31.1 µM
same,Inhibition of mouse secretory PAP in vitro using AMP as substrate (in words),mPAP [8]; pH 7.0,inhibited
